Experimental data as given in ChEMBL document CHEMBL1138064, “Discovery of N-[(3R)-1-azabicyclo[2.2.2]oct-3-yl]furo[2,3-c]pyridine-5-carboxamide, an agonist of the alpha7 nicotinic acetylcholine receptor, for the potential treatment of cognitive deficits in schizophrenia: synthesis and structure--activity relationship” (J Med Chem, 2006).
Active and inactive are the calls of the source. The rule behind the calls is not given here.

Assays:
[1] = target: Neuronal acetylcholine receptor subunit alpha-7 (Rattus norvegicus, UniProt Q05941); test: Displacement of [3H]MLA from alpha-7 nAChR in Sprague-Dawley rat brain homogenates; type: tissue-based
Procedure, shortened: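 Rat brain homogenate binding assay with [3H]MLA as radioligand. Values are the average of two or more experiments.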

[2] = target: Prostaglandin G/H synthase 1 (Homo sapiens) (UniProt P23219); test: Inhibition of COX1 at 1 uM
Homo sapiens [3] = organism: Homo sapiens; test: Inhibition of phospholipase C at 1 uM
[4] = target: Epidermal growth factor receptor (Homo sapiens) (UniProt P00533); test: Inhibition of EGFR at 1 uM
[5] = target: Cathepsin B (Homo sapiens) (UniProt P07858); test: Inhibition of cathepsin B at 1 uM
[6] = target: C-X-C chemokine receptor type 2 (Homo sapiens) (UniProt P25025); test: Inhibition of CXCR2 at 1 uM
[7] = target: Vasoactive intestinal polypeptide receptor 1 (Homo sapiens) (UniProt P32241); test: Inhibition of VIP1 receptor at 1 uM
[8] = target: Type-1 angiotensin II receptor (Homo sapiens) (UniProt P30556); test: Inhibition of AT1 receptor at 1 uM
Rattus norvegicus [9] = test: Drug level in Sprague-Dawley rat brain at 10 mg/kg, iv; type: ADME, organism-based; parameters: dose 10 mg/kg, route intravenous; details: in vivo, read-out: Drug uptake
Procedure, shortened: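 Anesthetized rats received d-amphetamine (1 mg/kg, iv) and then the agonist iv in the auditory gating model. Brain concentrations were measured after the iv agonist dose.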

[10] = target: Atrial natriuretic peptide receptor (Homo sapiens) (UniProt P20594+P16066+P17342); test: Inhibition of ANP receptor at 1 uM; type: protein assay
[11] = target: Neuromedin-K receptor (Homo sapiens) (UniProt P29371); test: Inhibition of NK3 receptor at 1 uM
[12] = target: Nitric oxide synthase, inducible (Homo sapiens) (UniProt P35228); test: Inhibition of Nitric oxide synthase, inducible at 1 uM
[13] = Volume of distribution in rat at 5 mg/kg; type: ADME, organism-based; parameters: dose 5 mg/kg; details: in vivo, read-out: Vdss
[14] = target: cGMP-dependent 3',5'-cyclic phosphodiesterase (Homo sapiens) (UniProt O00408); test: Inhibition of PDE2 at 1 uM
[15] = target: Neuronal acetylcholine receptor subunit alpha-7 (Rattus norvegicus) (UniProt Q05941); test: Activity at alpha7 nAChR in Sprague-Dawley rat hippocampal neurons assessed as induction of MLA-inhibited desensitizing inward current at 0.3 uM relative to (-)-nicotine; type: functional, tissue-based; parameters: scale not given: the % may be the effect or the level left; details: Hippocampus
Procedure, shortened: (§1)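 Rat hippocampal neurons were recorded by whole-cell patch clamp with rapid agonist application. Desensitizing inward currents were measured, and α7 mediation was tested with MLA (10 nM), n = 3.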

[16] = target: Prostaglandin G/H synthase 2 (Homo sapiens) (UniProt P35354); test: Inhibition of COX2 at 1 uM
[17] = target: Adrenergic receptor alpha-1 (Homo sapiens) (UniProt P35348+P25100+P35368); test: Inhibition of adrenergic alpha1 receptor at 1 uM; type: protein assay
[18] = target: Vasopressin V1a receptor (Homo sapiens) (UniProt P37288); test: Inhibition of V1A receptor at 1 uM
[19] = target: Phosphodiesterase 3 (Homo sapiens) (UniProt Q14432+Q13370); test: Inhibition of PDE3 at 1 uM; type: protein assay
[20] = target: Beta-1 adrenergic receptor (Homo sapiens) (UniProt P08588); test: Inhibition of adrenergic beta-1 receptor at 1 uM
[21] = target: 5-hydroxytryptamine receptor 7 (Homo sapiens) (UniProt P34969); test: Inhibition of 5HT7 receptor at 1 uM
[22] = target: L-type calcium channel, verapamil site (Homo sapiens, UniProt O60840+Q01668+Q13698+Q13936); test: Inhibition of verapamil site of Calcium channel L type at 1 uM; type: protein assay
[23] = Ratio of drug level in brain against plasma in rat by MBUA method after 60 min; type: ADME, organism-based; details: brain and plasma
[24] = target: Muscarinic acetylcholine receptor M5 (Homo sapiens) (UniProt P08912); test: Inhibition of M5 receptor at 1 uM
[25] = target: 5-hydroxytryptamine receptor 2C (Homo sapiens) (UniProt P28335); test: Inhibition of 5HT2C receptor at 1 uM
[26] = target: Calcitonin gene-related peptide type 1 receptor (Homo sapiens) (UniProt Q16602); test: Inhibition of CGRP receptor at 1 uM
[27] = target: Adrenergic receptor alpha-2 (Homo sapiens) (UniProt P08913+P18825+P18089); test: Inhibition of adrenergic alpha2 receptor at 1 uM; type: protein assay
[28] = target: Endothelin-converting enzyme 1 (Homo sapiens) (UniProt P42892); test: Inhibition of ECE at 1 uM
[29] = Half life in human liver microsome; type: ADME; details: liver microsomes
[30] = target: Endothelin receptor type B (Homo sapiens) (UniProt P24530); test: Inhibition of human ETB receptor at 1 uM
[31] = target: Neuronal acetylcholine receptor subunit alpha-7 (Rattus norvegicus) (UniProt Q05941); test: Activity at alpha-7 nAChR in Sprague-Dawley rat hippocampal neurons assessed as induction of MLA-inhibited desensitizing inward current at 3 uM relative to (-)-nicotine; type: functional, tissue-based; parameters: scale not given: the % may be the effect or the level left; details: Hippocampus; procedure, shortened: as §1
Homo sapiens [32] = organism: Homo sapiens; test: Inhibition of potassium channel V type at 1 uM
[33] = target: Endothelin-1 receptor (Homo sapiens) (UniProt P25101); test: Inhibition of human ETA receptor at 1 uM
Rattus norvegicus [34] = test: Reversal of amphetamine-induced gating deficit in Sprague-Dawley at 1 mg/kg, iv; type: functional, organism-based; parameters: dose 1 mg/kg
Procedure, shortened: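 Anesthetised rats; d-amphetamine 1 mg/kg iv given to disrupt auditory gating recorded in the hippocampal CA3 region (conditioning vs test responses, analogous to human P50). Agonist given iv afterwards; read-out is % gating versus amphetamine-alone. The 10 mg/kg dose was run as a separate experiment. Brain drug levels were measured after the iv doses.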

[35] = target: Adenosine A2 receptor (Homo sapiens) (UniProt P29275+P29274); test: Inhibition of adenosine A2 receptor at 1 uM; type: protein assay
Homo sapiens [36] = organism: Homo sapiens; test: Inhibition of elastase at 1 uM
[37] = target: Sodium-dependent noradrenaline transporter (Homo sapiens) (UniProt P23975); test: Inhibition of human NE transporter at 1 uM
[38] = target: Vasoactive intestinal polypeptide receptor 2 (Homo sapiens) (UniProt P41587); test: Inhibition of PACAP receptor at 1 uM
[39] = target: Cholecystokinin receptor type A (Homo sapiens) (UniProt P32238); test: Inhibition of CCK1 receptor at 1 uM
[40] = target: Nociceptin receptor (Homo sapiens) (UniProt P41146); test: Inhibition of ORL1 receptor at 1 uM
[41] = target: 5-hydroxytryptamine receptor 5A (Homo sapiens) (UniProt P47898); test: Inhibition of 5HT5A receptor at 1 uM
[42] = target: Mu-type opioid receptor (Homo sapiens) (UniProt P35372); test: Inhibition of human mu opioid receptor at 1 uM
[43] = target: B2 bradykinin receptor (Homo sapiens) (UniProt P30411); test: Inhibition of B2 receptor at 1 uM
[44] = target: 5-hydroxytryptamine receptor 1B (Homo sapiens) (UniProt P28222); test: Inhibition of 5HT1B receptor at 1 uM
Sequence of 5-hydroxytryptamine receptor 1B (Homo sapiens) (P28222 whole entry): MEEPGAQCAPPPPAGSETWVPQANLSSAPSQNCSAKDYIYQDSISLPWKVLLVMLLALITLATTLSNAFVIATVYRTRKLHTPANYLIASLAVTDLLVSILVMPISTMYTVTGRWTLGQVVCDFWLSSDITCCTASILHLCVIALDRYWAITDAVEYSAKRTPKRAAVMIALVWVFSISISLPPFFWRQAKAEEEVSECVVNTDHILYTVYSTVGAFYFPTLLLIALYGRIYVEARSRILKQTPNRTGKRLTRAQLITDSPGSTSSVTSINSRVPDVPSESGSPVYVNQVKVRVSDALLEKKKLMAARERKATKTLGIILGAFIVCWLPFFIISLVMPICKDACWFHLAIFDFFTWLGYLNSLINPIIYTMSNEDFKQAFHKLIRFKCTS

Sequence of Neuronal acetylcholine receptor subunit alpha-7 (Rattus norvegicus) (Q05941 whole entry): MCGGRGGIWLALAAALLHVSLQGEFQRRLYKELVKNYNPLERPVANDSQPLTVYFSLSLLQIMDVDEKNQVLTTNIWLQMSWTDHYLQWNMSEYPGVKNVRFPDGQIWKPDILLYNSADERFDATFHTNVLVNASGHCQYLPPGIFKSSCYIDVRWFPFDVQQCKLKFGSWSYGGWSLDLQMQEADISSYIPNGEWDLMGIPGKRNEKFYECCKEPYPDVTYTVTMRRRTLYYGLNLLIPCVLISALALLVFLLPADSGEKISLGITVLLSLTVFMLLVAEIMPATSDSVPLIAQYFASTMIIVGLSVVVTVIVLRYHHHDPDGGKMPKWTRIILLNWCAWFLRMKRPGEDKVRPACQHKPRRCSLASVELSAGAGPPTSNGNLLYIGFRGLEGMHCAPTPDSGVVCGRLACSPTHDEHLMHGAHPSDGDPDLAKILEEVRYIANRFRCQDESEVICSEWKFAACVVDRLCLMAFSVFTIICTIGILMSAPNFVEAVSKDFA
Sequence of Sodium-dependent noradrenaline transporter (Homo sapiens) (P23975 whole entry): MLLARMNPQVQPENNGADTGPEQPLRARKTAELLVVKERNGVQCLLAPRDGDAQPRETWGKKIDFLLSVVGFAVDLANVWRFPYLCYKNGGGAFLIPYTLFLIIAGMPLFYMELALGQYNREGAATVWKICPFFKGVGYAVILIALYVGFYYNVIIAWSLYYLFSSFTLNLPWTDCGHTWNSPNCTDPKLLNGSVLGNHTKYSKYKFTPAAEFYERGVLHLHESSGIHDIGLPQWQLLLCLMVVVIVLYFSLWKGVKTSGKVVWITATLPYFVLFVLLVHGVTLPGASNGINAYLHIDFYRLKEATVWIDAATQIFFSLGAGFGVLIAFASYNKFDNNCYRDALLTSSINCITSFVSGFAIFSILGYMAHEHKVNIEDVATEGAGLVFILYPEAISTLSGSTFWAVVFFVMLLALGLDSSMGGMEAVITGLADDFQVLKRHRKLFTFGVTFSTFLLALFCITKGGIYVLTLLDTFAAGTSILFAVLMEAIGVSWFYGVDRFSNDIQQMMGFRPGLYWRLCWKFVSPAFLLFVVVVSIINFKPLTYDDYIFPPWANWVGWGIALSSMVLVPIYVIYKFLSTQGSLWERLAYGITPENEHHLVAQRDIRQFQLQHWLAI
Sequence of C-X-C chemokine receptor type 2 (Homo sapiens) (P25025 whole entry): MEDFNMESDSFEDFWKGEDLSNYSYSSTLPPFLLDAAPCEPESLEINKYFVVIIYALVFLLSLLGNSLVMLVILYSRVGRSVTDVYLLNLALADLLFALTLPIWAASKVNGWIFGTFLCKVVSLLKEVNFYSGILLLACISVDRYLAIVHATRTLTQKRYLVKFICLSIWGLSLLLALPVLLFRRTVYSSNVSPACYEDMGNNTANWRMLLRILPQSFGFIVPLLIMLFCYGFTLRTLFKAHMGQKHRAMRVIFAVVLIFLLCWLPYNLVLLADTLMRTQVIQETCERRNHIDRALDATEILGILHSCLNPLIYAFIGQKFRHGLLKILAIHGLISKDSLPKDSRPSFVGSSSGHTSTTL
Sequence of Endothelin-1 receptor (Homo sapiens) (P25101 whole entry): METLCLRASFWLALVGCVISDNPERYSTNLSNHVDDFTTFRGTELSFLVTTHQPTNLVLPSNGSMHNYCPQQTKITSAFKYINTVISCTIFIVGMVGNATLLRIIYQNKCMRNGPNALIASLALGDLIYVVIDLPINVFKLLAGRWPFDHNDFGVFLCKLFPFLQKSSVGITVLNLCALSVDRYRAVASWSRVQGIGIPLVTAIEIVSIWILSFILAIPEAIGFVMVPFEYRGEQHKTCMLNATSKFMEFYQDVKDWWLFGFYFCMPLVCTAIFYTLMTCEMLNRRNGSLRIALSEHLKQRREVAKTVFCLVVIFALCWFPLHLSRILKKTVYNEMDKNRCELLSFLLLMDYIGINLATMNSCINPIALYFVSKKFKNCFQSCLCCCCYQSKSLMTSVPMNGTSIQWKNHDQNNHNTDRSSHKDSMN
Sequence of Neuromedin-K receptor (Homo sapiens) (P29371 whole entry): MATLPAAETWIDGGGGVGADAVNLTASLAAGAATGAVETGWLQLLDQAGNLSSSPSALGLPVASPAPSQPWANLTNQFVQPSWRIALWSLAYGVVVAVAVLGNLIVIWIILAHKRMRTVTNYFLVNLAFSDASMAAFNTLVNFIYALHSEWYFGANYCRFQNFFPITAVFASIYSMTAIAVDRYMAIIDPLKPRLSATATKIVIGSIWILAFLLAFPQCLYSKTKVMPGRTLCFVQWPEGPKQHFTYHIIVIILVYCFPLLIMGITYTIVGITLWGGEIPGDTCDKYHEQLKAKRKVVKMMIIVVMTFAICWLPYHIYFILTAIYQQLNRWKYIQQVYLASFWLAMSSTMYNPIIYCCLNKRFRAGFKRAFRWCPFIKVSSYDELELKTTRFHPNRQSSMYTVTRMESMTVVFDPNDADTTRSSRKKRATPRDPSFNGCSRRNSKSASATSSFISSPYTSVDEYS
Sequence of Endothelin receptor type B (Homo sapiens) (P24530 whole entry): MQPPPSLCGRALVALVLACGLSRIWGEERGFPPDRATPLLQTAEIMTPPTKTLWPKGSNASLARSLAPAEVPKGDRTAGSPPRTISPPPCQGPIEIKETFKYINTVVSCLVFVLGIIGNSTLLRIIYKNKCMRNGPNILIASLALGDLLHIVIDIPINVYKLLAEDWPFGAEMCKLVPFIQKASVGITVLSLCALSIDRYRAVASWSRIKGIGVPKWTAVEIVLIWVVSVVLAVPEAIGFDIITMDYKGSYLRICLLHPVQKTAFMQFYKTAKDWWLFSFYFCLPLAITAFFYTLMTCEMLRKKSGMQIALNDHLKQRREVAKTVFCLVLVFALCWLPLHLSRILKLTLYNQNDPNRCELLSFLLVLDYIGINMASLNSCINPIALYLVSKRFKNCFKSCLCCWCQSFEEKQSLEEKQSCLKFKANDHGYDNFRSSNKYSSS
Sequence of Nitric oxide synthase, inducible (Homo sapiens) (P35228 whole entry): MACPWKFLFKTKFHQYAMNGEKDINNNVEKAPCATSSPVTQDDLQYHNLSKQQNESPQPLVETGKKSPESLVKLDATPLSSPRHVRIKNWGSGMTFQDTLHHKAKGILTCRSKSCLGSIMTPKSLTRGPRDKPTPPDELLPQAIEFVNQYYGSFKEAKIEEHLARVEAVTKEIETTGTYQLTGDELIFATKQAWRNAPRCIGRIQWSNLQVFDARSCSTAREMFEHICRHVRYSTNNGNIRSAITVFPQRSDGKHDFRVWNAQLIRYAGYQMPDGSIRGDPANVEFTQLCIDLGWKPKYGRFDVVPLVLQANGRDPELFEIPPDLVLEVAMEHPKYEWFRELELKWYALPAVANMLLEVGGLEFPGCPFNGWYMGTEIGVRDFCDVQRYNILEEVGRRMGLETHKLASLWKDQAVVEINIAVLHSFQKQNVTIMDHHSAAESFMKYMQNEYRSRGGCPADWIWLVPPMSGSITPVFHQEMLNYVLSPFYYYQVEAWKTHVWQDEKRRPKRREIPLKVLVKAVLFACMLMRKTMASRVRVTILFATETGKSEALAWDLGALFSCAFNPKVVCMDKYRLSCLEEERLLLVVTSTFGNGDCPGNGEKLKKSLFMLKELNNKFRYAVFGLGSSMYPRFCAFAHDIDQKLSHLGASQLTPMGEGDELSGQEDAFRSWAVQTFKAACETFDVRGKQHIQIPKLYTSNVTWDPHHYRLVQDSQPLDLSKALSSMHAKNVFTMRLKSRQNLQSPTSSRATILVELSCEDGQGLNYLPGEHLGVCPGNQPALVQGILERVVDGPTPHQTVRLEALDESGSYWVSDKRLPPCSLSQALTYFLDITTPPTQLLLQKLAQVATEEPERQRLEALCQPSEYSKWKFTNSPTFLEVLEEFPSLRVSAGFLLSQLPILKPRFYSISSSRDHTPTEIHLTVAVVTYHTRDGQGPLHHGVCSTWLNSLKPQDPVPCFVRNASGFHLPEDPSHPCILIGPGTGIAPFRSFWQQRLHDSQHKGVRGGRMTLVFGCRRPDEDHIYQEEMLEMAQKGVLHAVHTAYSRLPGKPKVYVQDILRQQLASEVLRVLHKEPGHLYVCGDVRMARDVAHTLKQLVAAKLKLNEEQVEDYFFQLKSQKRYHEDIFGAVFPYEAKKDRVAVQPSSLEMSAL
Sequence of 5-hydroxytryptamine receptor 2C (Homo sapiens) (P28335 whole entry): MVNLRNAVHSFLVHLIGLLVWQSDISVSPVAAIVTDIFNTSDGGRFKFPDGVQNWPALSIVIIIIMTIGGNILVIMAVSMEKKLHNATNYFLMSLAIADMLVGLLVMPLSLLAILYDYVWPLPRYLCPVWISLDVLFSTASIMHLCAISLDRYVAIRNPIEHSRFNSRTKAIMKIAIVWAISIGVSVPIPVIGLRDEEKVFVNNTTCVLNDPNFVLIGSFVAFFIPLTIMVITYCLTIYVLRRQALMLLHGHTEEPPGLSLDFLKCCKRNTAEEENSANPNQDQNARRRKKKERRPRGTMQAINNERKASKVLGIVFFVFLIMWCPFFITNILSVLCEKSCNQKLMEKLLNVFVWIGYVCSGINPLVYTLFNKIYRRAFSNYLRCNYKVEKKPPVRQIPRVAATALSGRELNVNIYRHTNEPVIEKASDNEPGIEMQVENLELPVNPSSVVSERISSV
Sequence of Neuronal acetylcholine receptor subunit alpha-7 (Q05941 whole entry): as the sequence (Q05941 whole entry) above

SMILES: O=C(N[C@H]1CN2CCC1CC2)c1cc2ccoc2cn1 [PHA-543613]
- Ki [1]: 8.8 nM
- inhibition [2]: < 10%
- inhibition (Homo sapiens [3]): < 10%
- inhibition [4]: < 10%
- inhibition [5]: < 10%
- inhibition [6]: < 10%
- inhibition [7]: < 10%
- inhibition [8]: 16%
- concentration (Rattus norvegicus [9]): 14.9 µM
- inhibition [10]: < 10%
- inhibition [11]: < 10%
- inhibition [12]: < 10%
- Vd [13]: 1.8 L/kg
- inhibition [14]: 25%
- Activity [15]: 34%
- inhibition [16]: 14%
- inhibition [17]: < 10%
- inhibition [18]: 14%
- inhibition [19]: < 10%
- inhibition [20]: < 10%
- inhibition [21]: < 10%
- inhibition at 1 µM [22]: < 10%
- Kp at 1 h [23]: 1.5
- inhibition [24]: < 10%
- inhibition [25]: < 10%
- inhibition [26]: < 10%
- inhibition [27]: 14%
- inhibition [28]: < 10%
- half-life [29]: > 2 h
- inhibition [30]: < 10%
- Activity [31]: 103%
- inhibition (Homo sapiens [32]): < 10%
- inhibition [33]: < 10%
- Activity (Rattus norvegicus [34]): Active
- inhibition [35]: < 10%
- inhibition (Homo sapiens [36]): 22%
- inhibition [37]: < 10%
- inhibition [38]: < 10%
- inhibition [39]: < 10%
- inhibition [40]: < 10%
- inhibition [41]: < 10%
- inhibition [42]: < 10%
- inhibition [43]: < 10%
- inhibition [44]: < 10%
